A selection: hits, their analogues and other compounds. The true share with any hit is near 3.1%.
FN deposition inh = fibronectin deposition inhibition; AH1F fibroblasts, Alexa488-fibronectin deposition fluorescence, overnight; inhibition, % at 12.6 µM; 0.086% of 350,000 active; AID 743247;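 active = mean inhibition across replicates of 30% or more, regardless of how many single replicates reach that level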;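 also: positive control wells lacked labelled fibronectin entirely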
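Material: AH1F fibroblast monolayer depositing Alexa488-labelled fibronectin into matrix / Amount: 10000 AH1F cells per well / Signal: fluorescence 485/525 nm / Medium: DMEM, 2% serum / Compound: single dose, pinned / Incubation: 1 h cell adhesion before compound, then overnight fibronectin incubation / Reagent: Alexa488-FN, 24 nM final / Read-out: inhibition of fibronectin deposition signal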
FGF22 binding = FGF22 (human) thermal shift binding; Q9HCT0; activity (Tm shift, normalised), % at 9.99 µM; 1.5% of 340,000 active; recombinant FGF22 thermal shift, SYPRO orange fluorescence; percent of sucrose octasulfate shift, DMSO zero; AID 651658;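 active = mean Tm shift, scaled 0 neutral to 100 positive control, at about 1.3% or above, every replicate too, limit read from the data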
Target sequence (Q9HCT0 whole entry, looked up): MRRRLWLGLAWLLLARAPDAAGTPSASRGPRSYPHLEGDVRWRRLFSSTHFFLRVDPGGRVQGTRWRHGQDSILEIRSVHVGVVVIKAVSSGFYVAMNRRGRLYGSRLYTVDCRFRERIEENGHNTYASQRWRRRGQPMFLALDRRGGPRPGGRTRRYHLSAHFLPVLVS
PGC1a acetyl inh = modulators of PGC1a acetylation; U2OS PGC1a acetylation, AlphaScreen anti-acetyl-lysine; with virally co-expressed GCN5 acetyltransferase; inhibition, % at 15.6 µM; 0.17% of 350,000 active;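 active = every replicate shows inhibition of at least 40%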;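 also: 0% = neutral control wells and 100% = positive control wells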
EWS-Fli inh = EWS/Fli transcriptional activity inhibition; A673 NR0B1-luciferase reporter, viability-normalised; inhibition, % at 12.6 µM; 0.67% of 350,000 active; AID 651661;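 active = mean inhibition of at least 50% after viability correction, with every replicate also passing that limit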;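 also: firefly luciferase signal divided by Alamar Blue viability fluorescence both relative to DMSO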
Env fusion inh = inhibitors of HIV Env-mediated cell fusion. AID 651610. 1.1% of 360,000 active. inhibition, % at 12.3 µM. HeLa-JRFL Env/CEM21 cell fusion, luciferase;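 active = mean replicate inhibition score of at least 50 and every replicate individually at or above 50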;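 also: 0% = plate neutral controls and 100% = maraviroc near 300 nM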
PAX8 inh HTS = PAX8 transcriptional activity inhibition | RMG-I TPO-luciferase reporter, SteadyGlo, 24 h | inhibition, % at 12.6 µM | AID 652154 | 1.2% of 360,000 active;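 active = mean replicate inhibition at least 60% with every replicate also reaching 60%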;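 also: luciferase light reporting Pax8 driven TPO promoter activity; plate controls were median of neutral control wells for no effect and mitoxantrone controls for full effect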
* hit, by the source's call; ? = inconclusive; / = not tested or not shown; [ ] = dose if it differs, or a comment.

SMILES	FN deposition inh	FGF22 binding	PGC1a acetyl inh	EWS-Fli inh	Env fusion inh	PAX8 inh HTS
Cc1ccc(S(=O)(=O)Nc2ccc3c(c2)CC(=O)N([C@@H](C)CO)C[C@H](C)[C@H](CN(C)S(=O)(=O)c2ccc(Cl)cc2)O3)cc1	/	0	-6	4	5[16.7 µM]	10
C[C@H](CO)N1C[C@H](C)[C@@H](CN(C)Cc2ccncc2)Oc2ccc(NC(=O)Nc3ccc(C(F)(F)F)cc3)cc2CC1=O	/	0	-30	/	/	90*
Cc1noc(C)c1S(=O)(=O)Nc1cccc2c1O[C@H](CN(C)Cc1ccc(C(F)(F)F)cc1)[C@H](C)CN([C@H](C)CO)C2=O	3	0	16	6	59*[16.7 µM]	4
CN1C(=O)c2cc(NC(=O)c3cscn3)ccc2OC[C@H]2O[C@@H](CC(=O)N3CCOCC3)CC[C@@H]21	7	0	1	-5	-3[16.7 µM]	6
C[C@@H]1CN([C@H](C)CO)C(=O)c2c(c3ccccc3n2C)-c2ccccc2CO[C@H]1CN(C)Cc1ccc(Oc2ccccc2)cc1	-6	0	-19	6	?	85*
COc1cccc(S(=O)(=O)N(C)C[C@@H]2Oc3cc(C#CCC(C)C)ccc3S(=O)(=O)N([C@H](C)CO)C[C@@H]2C)c1	-5	0	-11	35	62*[16.7 µM]	/
CC(=O)Nc1ccc(S(=O)(=O)NCC(=O)OCC(=O)NCc2ccc3c(c2)OCO3)cc1	-6	44*	/	-4	22	12
CC12C=CC3(O1)C(C(=O)N1CCCOC13)C2C(=O)O (stereo unspecified)	-5	43*	-8	7	-6	-10
C[C@@H](NC(=O)C[C@@H]1CC[C@@H](NS(=O)(=O)c2cccc(F)c2)[C@H](CO)O1)c1ccccc1	-1	0	1	/	/	/
C[C@@H]1CN([C@H](C)CO)C(=O)c2c(c3ccccc3n2C)-c2ccccc2CO[C@@H]1CN(C)Cc1cccc(C(=O)O)c1	-11	0	-36	-1	-1[16.7 µM]	-14
Oc1ccc(/C=N/N=C/c2ccc(O)cc2)cc1	5	66*	-10	-65	-10	-11
CC=Cc1ccc2n(c1=O)C[C@H]1[C@H](CO)[C@@H](C(=O)N(C)C)[C@@H]2N1C(=O)c1ccc(F)cc1 (mixture of isomers)	/	0	/	-7	6[16.7 µM]	-2
C[C@@H]1CN([C@@H](C)CO)C(=O)c2cccc(NC(=O)Nc3ccc4c(c3)OCO4)c2O[C@H]1CN(C)Cc1ccc(C(F)(F)F)cc1	/	-1	0	-12	-11[16.7 µM]	-12
CCCCCCCCC[n+]1cccc2c3ccccc3ccc21	/	/	-19	/	/	/
CCCNC1(C(N)=O)CCN(Cc2ccccc2)CC1	-27	43*	1	0	/	?
Cc1cccc(NC(=O)C2CCN(S(=O)(=O)c3ccc4c(c3)OCCCO4)CC2)n1	0	0	/	10	83*	20
Cc1ccc(C(NC(=O)N2CCN(C)CC2)C(Cl)Cl)cc1F (stereo unspecified)	6	44*	-11	-8	14	-19
COc1ccc(S(=O)(=O)N(C)C[C@H]2Oc3ccc(NC(=O)Nc4ccc(C(F)(F)F)cc4)cc3CC(=O)N([C@H](C)CO)C[C@@H]2C)cc1	/	0	8	-8	26[16.7 µM]	79*
c1ccc(CCn2cccc2)nc1	/	0	-10	1	59*	5
C[C@@H]1CN([C@@H](C)CO)C(=O)Cc2cc(N(C)C)ccc2O[C@H]1CN(C)S(=O)(=O)c1ccc(F)cc1	/	0	3	-2	/	7
CCOc1ccc(CN2CCN(Cc3cc4ccccc4[nH]3)CC2CCO)cc1 (stereo unspecified)	1	43*	/	5	-55	30
COc1ccc(S(=O)(=O)N[C@@H]2CC[C@H](CCn3cc(-c4ccccc4F)nn3)O[C@@H]2CO)cc1	-6	1	3	4	-13[16.7 µM]	8
CC(C)NC(=O)N(C)C[C@H]1OCCCC[C@@H](C)Oc2ccc(NC(=O)CCC(F)(F)F)cc2C(=O)N([C@@H](C)CO)C[C@@H]1C	-1	0	-4	/	-23[16.7 µM]	11
C[C@@H]1CN([C@H](C)CO)C(=O)Cc2cc(NC(=O)c3ccncc3)ccc2O[C@@H]1CN(C)Cc1ccc(Cl)c(Cl)c1	/	0	-12	/	-4[16.7 µM]	10
Clc1ccc(CSc2nnc(-c3ccncc3)o2)cc1	/	/	21	/	63*	/
